Broadly, the pKb is the negative decadic logarithm of the Kb, by convention in mol/L. What is called Ki is the equilibrium dissociation constant of an inhibitor or competing ligand from its target. A low value points to higher affinity. One may read the AUC as the area under the concentration-time curve, a measure of exposure. A word on the Cmax: it is the highest concentration seen after dosing. The logD is lipophilicity at a set pH, counting ionised and neutral species. A low value points to lower lipophilicity. As usually defined, the Tmax is the time from dosing to the highest level. What is called bioavailability is dose-corrected exposure relative to a reference, in per cent. Higher therefore signals good availability. A word on the inhibition: it is the share of the control response that was lost under treatment. Lower therefore signals little suppression. A word on the IC50: it is the point on the concentration scale where inhibition reaches its midpoint.

We go through five molecules from ChEMBL document CHEMBL2390935, “Synthesis and pharmacological properties of a new hydrophilic and orally bioavailable 5-HT4 antagonist” (Eur J Med Chem, 2013).

Series [1] deals with T1, 5-hydroxytryptamine receptor 4 (Homo sapiens, UniProt Q13639). The series can be described thus: Antagonist activity at human 5-HT4B receptor expressed in HEK293 cells assessed as inhibition of 5-HT-stimulated adenylyl cyclase activity after 20 mins. The series is classed as functional, cell-based. The procedure, abridged: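 Membranes from HEK293 cells stably expressing human 5-HT4(b). Adenylyl cyclase activity stimulated by 1 µM 5-HT. Inhibition measured across a concentration range of test compound.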

The target in series [2] is T1, 5-hydroxytryptamine receptor 4. The series can be described thus: Displacement of [3H]GR113808 from human 5-HT4B receptor expressed in HEK293 cells after 1 hr by liquid scintillation counting analysis. The series is classed as cell-based. The method, boiled down:
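Competitive binding with 0.3 nM [3H]GR113808 on membranes from HEK293 cells stably expressing human 5-HT4(b).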
(In general: Displacement assays read how much labelled ligand stays bound in the presence of the test substance.)

The subject of series [3] is Rattus norvegicus. The series can be described thus: AUC in Sprague-Dawley rat assessed as 2-[4-[[4-(3,4-dihydro-2H-[1,3]oxazino[3,2-a]indole-10-carbonyloxymethyl)-1-piperidinyl]methyl]phenyl]-2-methylpropanoic acid level at 10 mg/kg, po by LC-MS/MS analysis. The series is classed as ADME, organism-based, Plasma. The arrangement: dose 10 mg/kg, route oral. As to conditions: in vivo. The method, boiled down:
(§1)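 Male Sprague-Dawley rats, 10 mg/kg p.o. in 10% ethanol/water or 2% β-cyclodextrin (1.0 mg/ml), n = 2–3. Tail-vein and terminal cardiac blood taken under isoflurane at 5 min–24 h. Plasma acidified and acetonitrile-precipitated, then the free acid measured by LC-MS MRM (LOQ 0.5 ng/ml). Non-compartmental analysis per animal, averaged. T1/2 from the terminal log-linear regression; Cmax and Tmax read directly.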

The subject of series [4] is Rattus norvegicus. Kind of series: Elimination half life in Sprague-Dawley rat assessed as 2-[4-[[4-(3,4-dihydro-2H-[1,3]oxazino[3,2-a]indole-10-carbonyloxymethyl)-1-piperidinyl]methyl]phenyl]-2-methylpropanoic acid level at 10 mg/kg, po by LC-MS/MS analysis. The series is classed as ADME, organism-based. On the set-up: dose 10 mg/kg, route oral. As to conditions: in vivo. The procedure, abridged: as §1

Series [5] relates to Rattus norvegicus. The series can be described thus: Cmax in Sprague-Dawley rat assessed as 2-[4-[[4-(3,4-dihydro-2H-[1,3]oxazino[3,2-a]indole-10-carbonyloxymethyl)-1-piperidinyl]methyl]phenyl]-2-methylpropanoic acid level at 10 mg/kg, po by LC-MS/MS analysis. The series is classed as ADME, organism-based. The arrangement: dose 10 mg/kg, route oral. As to conditions: in vivo. The method, boiled down:
as §1

Series [6] has as its system Rattus norvegicus. Kind of series: Oral bioavailability in Sprague-Dawley rat assessed as 2-[4-[[4-(3,4-dihydro-2H-[1,3]oxazino[3,2-a]indole-10-carbonyloxymethyl)-1-piperidinyl]methyl]phenyl]-2-methylpropanoic acid level at 10 mg/kg by LC-MS/MS analysis. As to conditions: in vivo. The series is classed as ADME, organism-based. The procedure, abridged: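 Rats given 10 mg/kg orally and, for the free acid, 1 mg/kg i.v. Free-acid plasma levels measured by LC-MS at timed points. AUC by linear trapezoidal rule, extrapolated to infinity. F = (AUC p.o./dose p.o.)/(AUC i.v./dose i.v.), reported as %.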

A short description of series [7]: 1-octanol-PBS partition coefficient, log D of the compound at pH 7.4 by shake-flask method. The series is classed as physicochemical.
In series [8] the test system is Rattus norvegicus. The series can be described thus: Tmax in Sprague-Dawley rat assessed as 2-[4-[[4-(3,4-dihydro-2H-[1,3]oxazino[3,2-a]indole-10-carbonyloxymethyl)-1-piperidinyl]methyl]phenyl]-2-methylpropanoic acid level at 10 mg/kg, po by LC-MS/MS analysis. The series is classed as ADME, organism-based. The arrangement: dose 10 mg/kg, route oral. As to conditions: in vivo. The procedure, abridged:
as §1

Series [9] in a line: Cmax in Sprague-Dawley rat at 10 mg/kg, po by LC-MS/MS analysis. The series is classed as ADME, organism-based. The arrangement: dose 10 mg/kg, route oral. As to conditions: in vivo. The method, boiled down: (§2)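 Male Sprague-Dawley rats (n = 3 per compound, n = 2 for the medoxomil prodrug) given 10 mg/kg p.o., in 10% ethanol in water or in 2% β-cyclodextrin (1.0 mg/ml). Tail-vein and terminal blood taken to 24 h. Plasma acidified and acetonitrile-precipitated. Free acid quantified by UPLC-ESI MRM MS. Non-compartmental analysis for each animal, then averaged; AUC by linear trapezoidal rule extrapolated to infinity; Cmax and Tmax read directly; T1/2 from terminal slope.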

The nature of series [10]: Elimination half life in Sprague-Dawley rat at 10 mg/kg, po by LC-MS/MS analysis. The series is classed as ADME, organism-based. The arrangement: dose 10 mg/kg, route oral. As to conditions: in vivo, read-out: beta t1/2. The method, boiled down: as §2
Series [11] in a line: Metabolic stability in human liver microsomes assessed as compound remaining at 2 uM after 60 mins by LC-MS analysis. The series is classed as ADME, Microsome. As to conditions: read-out: Stability. The method, boiled down: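 Pooled human liver microsomes (30 donors) at 0.5 mg protein/ml, 2 µM substrate, 1% DMSO, 1 mM NADPH plus 1 mM UDPGA, 37 °C. Cofactor-free parallel incubations run. Samples taken at 0, 10, 30 and 60 min and quenched with ice-cold acetonitrile. Disappearance judged by LC-MS peak area against the 0 min sample without cofactors.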
(In general: Microsomes from liver hold many membrane-bound enzymes, among them those of drug oxidation.)

A short description of series [12]: Oral bioavailability in Sprague-Dawley rat at 10 mg/kg by LC-MS/MS analysis. The series is classed as ADME, organism-based. As to conditions: in vivo. The procedure, abridged:
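Male Sprague-Dawley rats dosed 10 mg/kg p.o. and 1 mg/kg i.v. Plasma free acid measured by LC-MS/MS at timed samples up to 24 h. Non-compartmental AUC (trapezoidal, extrapolated to infinity). F = (AUC p.o./dose p.o.)/(AUC i.v./dose i.v.), expressed in %.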

The nature of series [13]: Tmax in Sprague-Dawley rat at 10 mg/kg, po by LC-MS/MS analysis. The series is classed as ADME, organism-based. On the set-up: dose 10 mg/kg, route oral. As to conditions: in vivo. The method, boiled down:
as §2

Another series addresses hERG (KCNH2) (Homo sapiens, UniProt Q12809). Kind of series: Inhibition of human ERG expressed in HEK293 cells at 100 uM by whole-cell patch-clamp technique relative to control. The series is classed as cell-based. As to conditions: HEK293 cells expressing human ERG. The procedure, abridged:
(§3)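 Whole-cell patch clamp on isolated hERG-expressing cells superfused with HB-PSS, one cell per coverslip, holding potential -80 mV. Peak tail current averaged over 5–10 pulses. Baseline taken before exposure; ascending concentrations applied to steady state without washout, at least 3 cells per concentration. Residual current corrected for time-matched vehicle rundown. IC50 from a Hill-type fit. Terfenadine 50 nM served as positive control.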
On the technique in general: Patch clamp records ionic current or voltage across a cell membrane.

In series [14] the test system is Rattus norvegicus. The series can be described thus: AUC in Sprague-Dawley rat at 10 mg/kg, po by LC-MS/MS analysis. The arrangement: dose 10 mg/kg, route oral. As to conditions: in vivo. The series is classed as ADME, organism-based, Plasma. The procedure, abridged: as §2
Series [15] addresses Voltage-gated inwardly rectifying potassium channel KCNH2 (Homo sapiens, UniProt Q12809). The series can be described thus: Inhibition of human ERG expressed in HEK293 cells by whole-cell patch-clamp technique. The series is classed as cell-based. The procedure, abridged: as §3

T1 sequence (Q13639 whole entry): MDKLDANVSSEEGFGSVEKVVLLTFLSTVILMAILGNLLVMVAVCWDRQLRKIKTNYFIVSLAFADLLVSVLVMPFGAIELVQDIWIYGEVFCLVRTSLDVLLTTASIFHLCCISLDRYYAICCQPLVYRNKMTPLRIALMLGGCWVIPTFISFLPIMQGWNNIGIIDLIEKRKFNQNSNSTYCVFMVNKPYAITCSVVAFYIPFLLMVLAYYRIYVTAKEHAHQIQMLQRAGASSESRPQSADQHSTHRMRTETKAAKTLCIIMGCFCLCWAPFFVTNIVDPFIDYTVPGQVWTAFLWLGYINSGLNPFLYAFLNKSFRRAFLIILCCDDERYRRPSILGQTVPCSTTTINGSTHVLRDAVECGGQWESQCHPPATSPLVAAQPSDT
Sequence of Voltage-gated inwardly rectifying potassium channel KCNH2 (Q12809 whole entry): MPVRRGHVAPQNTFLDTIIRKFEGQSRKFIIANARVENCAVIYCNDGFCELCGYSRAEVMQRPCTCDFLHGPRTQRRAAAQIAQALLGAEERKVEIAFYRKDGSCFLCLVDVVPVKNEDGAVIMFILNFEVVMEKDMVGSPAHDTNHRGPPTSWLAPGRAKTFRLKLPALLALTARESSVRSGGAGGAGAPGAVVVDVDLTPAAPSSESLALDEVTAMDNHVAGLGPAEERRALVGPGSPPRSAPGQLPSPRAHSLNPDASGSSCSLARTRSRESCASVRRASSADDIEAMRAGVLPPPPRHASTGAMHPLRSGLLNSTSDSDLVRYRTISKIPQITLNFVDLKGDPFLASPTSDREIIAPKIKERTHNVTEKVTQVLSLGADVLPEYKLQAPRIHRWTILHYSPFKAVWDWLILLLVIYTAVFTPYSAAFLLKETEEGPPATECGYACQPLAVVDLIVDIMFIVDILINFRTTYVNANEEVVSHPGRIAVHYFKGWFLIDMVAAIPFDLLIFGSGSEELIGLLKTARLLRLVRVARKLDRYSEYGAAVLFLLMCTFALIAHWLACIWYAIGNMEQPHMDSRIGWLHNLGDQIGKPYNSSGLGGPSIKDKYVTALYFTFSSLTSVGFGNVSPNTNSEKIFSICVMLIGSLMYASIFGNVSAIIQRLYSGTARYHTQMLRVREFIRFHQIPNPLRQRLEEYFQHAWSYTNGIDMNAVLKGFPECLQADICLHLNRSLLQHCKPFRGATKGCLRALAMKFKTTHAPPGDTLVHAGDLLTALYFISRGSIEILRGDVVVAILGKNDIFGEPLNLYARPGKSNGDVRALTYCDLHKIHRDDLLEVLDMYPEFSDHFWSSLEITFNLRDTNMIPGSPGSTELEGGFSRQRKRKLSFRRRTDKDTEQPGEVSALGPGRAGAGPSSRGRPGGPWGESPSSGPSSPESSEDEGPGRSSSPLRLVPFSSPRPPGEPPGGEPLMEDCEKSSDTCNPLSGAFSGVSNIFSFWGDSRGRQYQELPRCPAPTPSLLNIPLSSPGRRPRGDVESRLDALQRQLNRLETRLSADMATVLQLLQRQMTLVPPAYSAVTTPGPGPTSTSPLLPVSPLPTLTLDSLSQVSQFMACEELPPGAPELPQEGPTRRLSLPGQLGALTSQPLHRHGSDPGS
Sequence of hERG (KCNH2) (Q12809 whole entry, the tested form may be a part): as the sequence (Q12809 whole entry) above

With `Cn1cc(C(=O)OCC2CCN(CCNS(C)(=O)=O)CC2)c2ccccc21`, the negative-log Kb (pKb) in [1] came out at 8.7. The molecule further showed an inhibitory constant (Ki) in series [2] of 0.0398 nM.
For the molecule `Cc1oc(=O)oc1COC(=O)C(C)(C)c1ccc(CN2CCC(COC(=O)c3c4n(c5ccccc35)CCCO4)CC2)cc1`, in the series on Rattus norvegicus [3], the AUC is 1206 ng·h/mL. The “beta t1/2” value in the series with Rattus norvegicus [4] came out at 1.2 h. In addition, in the series on Rattus norvegicus [5], the peak concentration (Cmax) amounted to 817 ng/mL. For the same molecule, the F in the series on Rattus norvegicus [6] was determined as 16%. In addition, in series [7], the logD was 2.2. Besides, the Tmax with Rattus norvegicus [8] was 0.5 h.
As for `CC(C)(C(=O)O)c1ccc(CN2CCC(COC(=O)c3c4n(c5ccccc35)CCCO4)CC2)cc1`, the highest level in series [9] (Cmax) was 130 ng/mL. In [10], the half-life came out at 6.07 h. In addition, the remaining at 1 h, 2 µM in series [11] is < 0.1%. Further, in series [1], the pKb turned out to be 8.6. Further, the bioavailability in series [12] amounted to 3%. For the same molecule, the time of peak concentration (Tmax) in [13] was 0.2 h. At hERG (KCNH2), this molecule registered an inhibition at 100 µM of 55.8%. Besides, the logD in [7] was -1.2. For the same molecule, the Ki in series [2] is 0.126 nM. This molecule had an exposure (AUC) in the series with Rattus norvegicus [14] of 285 ng·h/mL. The IC50 in series [15] turned out to be 69000 nM.
In the case of `CCCCN1CCC(CNC(=O)c2c3n(c4ccccc24)CCCO3)CC1` [PIBOSEROD], the pKb in [1] stood at 9.1. The same molecule gave a Ki in series [2] of 0.1 nM.
Consider `CC(C)(C)c1ccc(CN2CCC(COC(=O)c3c4n(c5ccccc35)CCCO4)CC2)cc1`, for which the Cmax is 33 ng/mL in series [9] and 13 ng/mL in the series on Rattus norvegicus [5]. Besides, in series [10], the half-life turned out to be 26.8 h. The AUC in the series with Rattus norvegicus [3] was found to be 127 ng·h/mL; in the series with Rattus norvegicus [14], 533 ng·h/mL. Further, in the series on Rattus norvegicus [4], the “beta t1/2” value was 19.83 h. This molecule also gave a bioavailability in series [12] of 6%. Further, in the series on Rattus norvegicus [6], the F is 1%. For the same molecule, the time of peak concentration (Tmax) in series [13] is 5.67 h; in the series with Rattus norvegicus [8] it was 1.33 h. Besides, the logD in series [7] was found to be 2.4.
